{
  "source": "paper PMC13077713",
  "about": "(Journal of medicinal chemistry, 2025)",
  "key": {"[1]": {"tested_on": "HBV DNA production in HepAD38 cells", "test": "Anti-HBV activity", "type": "cell-based, Hepatitis B virus (HBV)"}, "[2]": {"tested_on": "human peripheral blood mononuclear (PBM) cells", "test": "Cytotoxicity, CellTiter 96 cell proliferation assay, PBM cells", "type": "cell-based", "conditions": "read-out: Cytotoxicity, CC50 PBM; PBM cells"}, "[3]": {"tested_on": "HBV-infected HepG2-NTCP cells", "type": "cell-based"}, "HBc in HepAD38 cells": {"tested_on": "HBc in HepAD38 cells", "test": "Confocal microscopy, nucleo-cytoplasmic distribution of HBc in HepAD38 cells", "type": "cell-based, Hepatitis B virus (HBV)", "conditions": "increasing concentration, 72 h"}, "[4]": {"target": "preassembled HBV capsids (Cp149 protein) (Hepatitis B virus genotype D subtype ayw, UniProt P03146)", "sequence (P03146 1-149)": "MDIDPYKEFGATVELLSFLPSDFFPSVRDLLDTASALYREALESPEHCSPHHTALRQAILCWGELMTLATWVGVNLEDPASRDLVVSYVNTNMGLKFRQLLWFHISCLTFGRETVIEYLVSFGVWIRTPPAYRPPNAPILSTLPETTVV", "conditions": "20 μM CAM"}, "Cp149 dimers [5]": {"target": "T1, Cp149 dimers (Hepatitis B virus genotype D subtype ayw, UniProt P03146)", "T1 sequence (P03146 1-149)": "as above", "test": "Static SAXS of Cp149 capsid assembly in the presence of CAM", "type": "biochemical, Hepatitis B virus (HBV)", "conditions": "ρ = 3, undiluted sample, 30 μM dimers; 1.54 cm^−1 without CAM"}, "[6]": {"tested_on": "HBV-infected HepG2-NTCP cells", "type": "cell-based", "conditions": "post-infection treatment"}, "[7]": {"tested_on": "human hepatocellular carcinoma (HepG2) cells", "test": "Cytotoxicity, CellTiter 96 cell proliferation assay, HepG2 cells", "type": "cell-based", "conditions": "read-out: Cytotoxicity, CC50 HepG2; HepG2 cells"}, "Cp149 dimers [8]": {"target": "T1, Cp149 dimers"}, "Cp149 dimers [9]": {"target": "T1, Cp149 dimers", "test": "Cryo-electron microscopy classification of Cp149 capsids assembled with CAM", "type": "biochemical, Hepatitis B virus (HBV)", "conditions": "90 μM, 30 μM subunits", "how_it_was_run": "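Cp149 was expressed in E. coli BL21 and purified as capsids. These were dissociated with 3 M urea and taken to subunits by SEC. Assembly was triggered manually by mixing 30 μM (1 mg/ml) dimers in 1 mM DTT, 20 mM Tris-HCl pH 7.5 with 200 mM ammonium acetate, with or without 90 μM CAM (ρ = 3). Samples were concentrated 11-fold, imaged by cryo-EM, and particles 2D-classified.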"}, "[10]": {"tested_on": "human T lymphoblast (CEM) cells", "test": "Cytotoxicity, CellTiter 96 cell proliferation assay, CEM cells", "type": "cell-based", "conditions": "read-out: Cytotoxicity, CC50 CEM; CEM cells"}, "[11]": {"tested_on": "African green monkey kidney (Vero) cells", "test": "Cytotoxicity, CellTiter 96 cell proliferation assay, Vero cells", "type": "cell-based", "conditions": "read-out: Cytotoxicity, CC50 Vero; Vero cells"}},
  "note": "“And” between values parts separate entries of the source, which are not always exact repeats. Identical values can stand only once.",
  "data": [
    {"smiles": "Cc1c(C(=O)C(=O)NCc2cn(CCCCCCCCCCCCCCn3cc(CNC(=O)C(=O)c4c(C)c(C(=O)Nc5ccc(F)c(F)c5)n(C)c4C)nn3)nn2)c(C)n(C)c1C(=O)Nc1ccc(F)c(F)c1", "note": "[Compound 6e, 4,4’-(2,2’-(((Tetradecane-1,14-diylbis(1H-1,2,3-triazole-1,4-diyl))bis(methylene))bis(azanediyl))bis(2-oxoacetyl))bis(N-(3,4-difluorophenyl)-1,3,5-trimethyl-1H-pyrrole-2-carboxamide)]", "values": [
      {"measurement": "times more potent than reference compound GLP-26", "setting": "[1]; HepAD38 EC50 vs GLP-26", "result": 80, "unit": "times"},
      {"measurement": "EC50", "setting": "[1]; read-out: Anti-HBV activity EC50, HBV DNA production, HepAD38 cells", "result": 0.0001, "unit": "µM"},
      {"measurement": "EC90", "setting": "[1]; read-out: Anti-HBV activity EC90, HBV DNA production, HepAD38 cells", "result": "0.009 ± 0.0002", "unit": "µM"},
      {"measurement": "CC50", "setting": "[2]", "result": "> 100", "unit": "µM"},
      {"measurement": "HBeAg EC50 compared to GLP-26 or GLS-4", "setting": "[3]", "result": "nearly eight-fold lower"},
      {"measurement": "levels of HBc inside the nucleus", "setting": "HBc in HepAD38 cells", "result": "clear decrease in the levels of HBc inside the nucleus"},
      {"measurement": "Radius (DLS, table)", "setting": "[4]; 7.5 μM Cp149, 30 min, 1% DMSO control 24.6 ± 3.4", "result": "214 ± 61.3", "unit": "nM"},
      {"measurement": "PD (polydispersity)", "setting": "[4]; 7.5 μM Cp149, 30 min, 1% DMSO control 32.3 ± 18.6", "result": "Multimodal distribution"},
      {"measurement": "average particle radius (DLS, text)", "setting": "[4]; 1% DMSO control 24.6 nm", "result": 214, "unit": "nm"},
      {"measurement": "SAXS intensity at zero angle I(0)", "setting": "Cp149 dimers [5]", "result": 1.32, "unit": "cm⁻¹"},
      {"measurement": "fold more potent than GLP-26 at inhibiting HBV virion production", "setting": "[6]", "result": 10, "unit": "fold"},
      {"measurement": "fold more potent than GLP-26 at inhibiting HBeAg biogenesis", "setting": "[6]", "result": 10, "unit": "fold"},
      {"measurement": "CC50", "setting": "[7]", "result": "> 100", "unit": "µM"},
      {"measurement": "Associated timescale of Rgw", "setting": "Cp149 dimers [8]", "result": "131 ± 21", "unit": "ms"},
      {"measurement": "Associated timescale of 〈N〉w", "setting": "Cp149 dimers [8]", "result": "633 ± 77", "unit": "ms"},
      {"measurement": "Rgw (mean radius of gyration, plateau)", "setting": "Cp149 dimers [8]", "result": "142 ± 0.3", "unit": "Å"},
      {"measurement": "Subunit binding energies −Δg", "setting": "Cp149 dimers [8]", "result": 9.5, "unit": "kT"},
      {"measurement": "〈N〉w∞ (mean aggregation number at equilibrium)", "setting": "Cp149 dimers [8]", "result": "126 and 126 ± 3"},
      {"measurement": "capsids that displayed defects (single-particle analysis)", "setting": "Cp149 dimers [9]", "result": "approximately 45%"},
      {"measurement": "CC50", "setting": "[10]", "result": "> 100", "unit": "µM"},
      {"measurement": "CC50", "setting": "[11]", "result": "> 100", "unit": "µM"}
    ]}
  ]
}
